# Data: ChEMBL document CHEMBL1157476, “A novel class of cycloalkano[b]pyridines as potent and orally active opioid receptor-like 1 antagonists with minimal binding affinity to the hERG K+ channel” (J Med Chem, 2008)
# Columns and labels:
# Canis familiaris [1] = experiment: Cardiovascular activity in anesthetized dog assessed as corrected QT interval at 1 mg/kg, iv dosed for 10 mins measured after 20 mins relative to baseline; type: functional, Canis lupus familiaris
# Procedure, shortened: (§1)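 Isoflurane-anesthetized dogs (n = 1 or 3) given cumulative iv doses as saline solutions, each infused over 10 min; 2 and 7 mg/kg doses given 20 min after the prior administration. QTc measured at 0, 10 and 20 min after dosing, expressed as percent change from baseline for each dog. Peak plasma levels taken after each dose.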
# Canis familiaris [2] = experiment: Cardiovascular activity in anesthetized dog assessed as corrected QT interval at 2 mg/kg, iv dosed for 10 mins measured after 20 mins relative to baseline; type: functional, Canis lupus familiaris; procedure, shortened: as §1
# Canis familiaris [3] = experiment: Cardiovascular activity in anesthetized dog assessed as corrected QT interval at 7 mg/kg, iv dosed for 10 mins measured after 20 mins relative to baseline; type: functional, Canis lupus familiaris; procedure, shortened: as §1
# [4] = Metabolic stability in rat hepatocyte after 30 mins; type: ADME, cell-based; conditions: rat hepatocytes, read-out: Stability
# Procedure, shortened: (§2)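 Compound incubated 30 min with rat hepatocytes or cryopreserved human hepatocytes; percent parent remaining reported; rat as mean of duplicates, human as mean of three experiments.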
# [5] = Metabolic stability in cryopreserved human hepatocyte after 30 mins; type: ADME, cell-based; conditions: cryopreserved human hepatocytes, read-out: Stability; procedure, shortened: as §2
# [6] = Plasma clearance in Sprague-Dawley rat at 0.65 mg/kg, iv; type: ADME, organism-based; parameters: dose 0.65 mg/kg, route intravenous
# Procedure, shortened: (§3)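 Fasted Sprague-Dawley rats (n = 3) given an intravenous solution in water at 3 or 0.65 mg/kg; plasma pharmacokinetic parameters from the IV arm.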
# [7] = Half life in Sprague-Dawley rat at 0.65 mg/kg, iv; type: ADME, organism-based; parameters: dose 0.65 mg/kg, route intravenous; conditions: in vivo; procedure, shortened: as §3
# Rattus norvegicus = experiment: AUC (0 to infinity) in Sprague-Dawley rat at 0.65 mg/kg, iv; type: ADME, organism-based, Plasma; parameters: time infinity, dose 0.65 mg/kg, route intravenous; conditions: in vivo
# Procedure, shortened: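 Fasted Sprague-Dawley rats (n = 3) received a single intravenous dose. Plasma exposure was expressed as AUC from zero to infinity, in µM·h. The same study also yielded clearance, half-life and steady-state volume of distribution, with oral dosing run in parallel.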
# [8] = Volume of distribution at steady state in Sprague-Dawley rat at 0.65 mg/kg, iv; type: ADME, organism-based; parameters: dose 0.65 mg/kg, route intravenous; conditions: in vivo, read-out: Vdss; procedure, shortened: as §3
# [9] = Bioavailability in Sprague-Dawley rat at 3 mg/kg, iv; type: ADME, organism-based; conditions: in vivo, po, in the assay text read “po” for “iv”
# Procedure, shortened: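 Fasted Sprague-Dawley rats (n = 3) dosed orally as a solution in water (10 or 3 mg/kg), with matching intravenous arms at 3 or 0.65 mg/kg; F from oral versus IV exposure.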
# [10] = Plasma clearance in Beagle dog at 1 mg/kg, iv; type: ADME, organism-based, Canis lupus familiaris; parameters: dose 1 mg/kg, route intravenous
# Procedure, shortened: (§4)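 Fasted Beagle dogs (n = 3) given 1 mg/kg intravenously; plasma pharmacokinetic parameters derived from the IV arm.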
# [11] = Half life in Beagle dog at 1 mg/kg, iv; type: ADME, organism-based, Canis lupus familiaris; parameters: dose 1 mg/kg, route intravenous; conditions: in vivo; procedure, shortened: as §4
# [12] = AUC (0 to infinity) in Beagle dog at 1 mg/kg, iv; type: ADME, organism-based, Canis lupus familiaris; parameters: time infinity, dose 1 mg/kg, route intravenous; conditions: plasma; procedure, shortened: as §4
# [13] = Volume of distribution at steady state in Beagle dog at 1 mg/kg, iv; type: ADME, organism-based, Canis lupus familiaris; parameters: dose 1 mg/kg, route intravenous; conditions: in vivo, read-out: Vdss; procedure, shortened: as §4
# Mu-type opioid receptor = Mu-type opioid receptor (Homo sapiens, UniProt P35372); experiment: Displacement of [3H]diprenorphin from human cloned mu opioid receptor expressed in CHO cells; type: cell-based
# Sequence of Mu-type opioid receptor (P35372 whole entry): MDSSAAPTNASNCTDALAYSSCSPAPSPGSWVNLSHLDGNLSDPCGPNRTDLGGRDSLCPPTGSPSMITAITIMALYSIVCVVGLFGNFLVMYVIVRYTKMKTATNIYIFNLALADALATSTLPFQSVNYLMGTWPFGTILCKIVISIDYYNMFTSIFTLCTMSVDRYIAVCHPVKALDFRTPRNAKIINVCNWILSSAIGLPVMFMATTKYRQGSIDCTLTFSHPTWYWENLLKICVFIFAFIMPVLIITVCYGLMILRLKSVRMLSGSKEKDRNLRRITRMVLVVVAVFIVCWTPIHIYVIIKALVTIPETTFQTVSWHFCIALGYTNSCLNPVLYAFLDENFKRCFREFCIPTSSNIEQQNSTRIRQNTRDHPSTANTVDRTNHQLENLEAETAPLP
# Procedure, shortened: (§5)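 Radioligand displacement from CHO cells stably expressing cloned human receptors: [3H]diprenorphin for mu, [3H]U-69593 for kappa, [3H][D-Ala2,D-Leu5]enkephalin for delta; IC50; three independent determinations, each in duplicate.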
# [14] = target: Kappa-type opioid receptor (Homo sapiens, UniProt P41145); experiment: Displacement of [3H]U69593 from human cloned kappa opioid receptor expressed in CHO cells; type: cell-based; procedure, shortened: as §5
# Sequence of Kappa-type opioid receptor (P41145 whole entry): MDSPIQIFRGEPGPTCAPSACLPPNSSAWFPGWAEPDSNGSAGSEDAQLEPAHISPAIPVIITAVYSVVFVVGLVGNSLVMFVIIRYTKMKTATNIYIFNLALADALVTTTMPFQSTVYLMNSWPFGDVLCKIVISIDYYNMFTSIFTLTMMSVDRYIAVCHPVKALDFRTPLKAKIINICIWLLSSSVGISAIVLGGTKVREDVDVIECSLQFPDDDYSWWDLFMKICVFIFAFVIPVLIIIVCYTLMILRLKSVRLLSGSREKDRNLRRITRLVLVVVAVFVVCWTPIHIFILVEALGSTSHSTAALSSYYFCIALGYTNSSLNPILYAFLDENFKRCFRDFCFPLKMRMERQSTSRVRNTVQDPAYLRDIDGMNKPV
# [15] = target: Delta-type opioid receptor (Homo sapiens, UniProt P41143); experiment: Displacement of [3H][D-Ala2,D-Leu5]enkephalin from human cloned delta opioid receptor expressed in CHO cells; type: cell-based; procedure, shortened: as §5
# Sequence of Delta-type opioid receptor (P41143 whole entry): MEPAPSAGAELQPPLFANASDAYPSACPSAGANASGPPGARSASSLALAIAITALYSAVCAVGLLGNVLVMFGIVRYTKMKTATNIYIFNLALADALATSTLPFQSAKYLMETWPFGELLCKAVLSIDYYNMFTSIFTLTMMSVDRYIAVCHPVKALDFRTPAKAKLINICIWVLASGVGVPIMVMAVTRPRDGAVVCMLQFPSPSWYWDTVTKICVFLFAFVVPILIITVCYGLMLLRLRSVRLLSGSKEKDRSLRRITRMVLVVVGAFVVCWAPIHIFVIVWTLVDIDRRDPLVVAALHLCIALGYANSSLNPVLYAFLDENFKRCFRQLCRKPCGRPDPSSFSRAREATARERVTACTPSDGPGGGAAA
# Mus musculus = experiment: Reversal of ORL agonist-induced locomotor activity in CD1 mouse at 10 mg/kg, po after 60 mins; type: functional
# Procedure, shortened: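 Mice (n = 6) dosed orally at 10 mg/kg, then given an ORL1 agonist. Locomotor activity counted over 60 min against vehicle control and agonist-only groups. Result expressed as % reversal of the agonist-induced reduction in locomotion.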
# [16] = Plasma concentration in rat at 10 mg/kg, po after 1 hrs; type: ADME, organism-based; parameters: dose 10 mg/kg, route oral
# Procedure, shortened: (§6)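 Oral dose 10 mg/kg; plasma and brain collected 1 h after administration and drug concentrations measured, n = 3 per group.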
# Brain = experiment: Drug level in rat brain at 10 mg/kg, po after 1 hrs; type: ADME, organism-based; parameters: dose 10 mg/kg, route oral; conditions: in vivo; procedure, shortened: as §6
# Plasma = conditions: dog, in vivo, iv, 1 mg/kg, 20 min
# in vivo [17] = conditions: dog, plasma, iv, 1 mg/kg
# in vivo [18] = conditions: dog, plasma, iv, 2 mg/kg
# in vivo [19] = conditions: dog, plasma, iv, 7 mg/kg
# physchem [20] = conditions: buffer, pH 7.4
# physchem [21] = experiment: physchem
# [22] = Bioavailability in Beagle dog at 3 mg/kg, po; conditions: in vivo
# Nociceptin receptor [23] = target: T1, Nociceptin receptor (Homo sapiens, UniProt P41146); experiment: Displacement of [125I][Tyr14]nociceptin from human ORL1 expressed in CHO cells; type: cell-based
# T1 sequence (P41146 whole entry): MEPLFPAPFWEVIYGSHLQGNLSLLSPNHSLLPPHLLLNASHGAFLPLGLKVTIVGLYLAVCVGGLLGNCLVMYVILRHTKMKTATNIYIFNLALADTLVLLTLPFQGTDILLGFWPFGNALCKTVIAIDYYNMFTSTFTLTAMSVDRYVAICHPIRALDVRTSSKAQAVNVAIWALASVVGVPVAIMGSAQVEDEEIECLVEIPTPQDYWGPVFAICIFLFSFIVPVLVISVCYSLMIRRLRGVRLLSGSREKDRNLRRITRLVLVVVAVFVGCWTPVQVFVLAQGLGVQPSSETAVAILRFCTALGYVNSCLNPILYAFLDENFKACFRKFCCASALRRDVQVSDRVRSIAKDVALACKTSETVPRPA
# [24] = target: Voltage-gated inwardly rectifying potassium channel KCNH2 (Homo sapiens, UniProt Q12809)
# Sequence of Voltage-gated inwardly rectifying potassium channel KCNH2 (Q12809 whole entry): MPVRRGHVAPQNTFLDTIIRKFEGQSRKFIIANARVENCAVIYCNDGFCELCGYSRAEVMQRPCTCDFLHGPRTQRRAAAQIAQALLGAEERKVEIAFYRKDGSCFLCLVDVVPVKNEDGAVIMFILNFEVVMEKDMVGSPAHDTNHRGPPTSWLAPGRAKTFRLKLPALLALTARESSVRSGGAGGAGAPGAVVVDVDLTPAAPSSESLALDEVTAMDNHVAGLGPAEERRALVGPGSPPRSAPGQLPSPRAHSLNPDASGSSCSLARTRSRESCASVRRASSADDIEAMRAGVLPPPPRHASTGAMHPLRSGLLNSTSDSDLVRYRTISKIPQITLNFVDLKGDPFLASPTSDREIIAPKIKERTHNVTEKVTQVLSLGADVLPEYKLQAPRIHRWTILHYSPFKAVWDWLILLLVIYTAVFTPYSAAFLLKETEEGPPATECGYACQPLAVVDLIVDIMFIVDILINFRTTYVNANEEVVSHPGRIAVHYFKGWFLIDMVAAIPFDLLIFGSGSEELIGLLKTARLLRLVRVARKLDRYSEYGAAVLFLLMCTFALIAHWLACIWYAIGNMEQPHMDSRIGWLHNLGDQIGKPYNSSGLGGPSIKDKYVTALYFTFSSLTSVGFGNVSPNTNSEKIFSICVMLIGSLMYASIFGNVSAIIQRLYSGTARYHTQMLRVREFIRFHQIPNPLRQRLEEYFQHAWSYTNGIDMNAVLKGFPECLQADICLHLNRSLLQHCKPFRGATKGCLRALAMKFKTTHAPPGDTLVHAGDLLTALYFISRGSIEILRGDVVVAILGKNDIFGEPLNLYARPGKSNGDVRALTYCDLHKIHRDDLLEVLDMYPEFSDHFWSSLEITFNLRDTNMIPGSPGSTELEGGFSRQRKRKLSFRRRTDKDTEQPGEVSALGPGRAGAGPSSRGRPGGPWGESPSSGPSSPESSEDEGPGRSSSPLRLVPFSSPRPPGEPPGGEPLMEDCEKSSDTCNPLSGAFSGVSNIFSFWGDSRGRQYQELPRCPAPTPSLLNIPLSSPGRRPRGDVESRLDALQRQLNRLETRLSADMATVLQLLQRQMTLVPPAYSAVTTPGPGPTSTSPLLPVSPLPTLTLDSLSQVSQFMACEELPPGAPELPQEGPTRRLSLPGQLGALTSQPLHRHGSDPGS
# Nociceptin receptor [25] = target: T1, Nociceptin receptor; experiment: Antagonist activity at human ORL1 expressed in CHO cells assessed as effect on nociceptin-induced GTPgammaS binding; type: functional, cell-based
compound,measurement,setting,value
O[C@H]1C[C@H](CN2CC[C@H](c3ccc(F)cc3Cl)[C@@H](O)C2)Cc2cccnc21,Activity,Canis familiaris [1],1.1%
same,Activity,Canis familiaris [2],0.9%
same,Activity,Canis familiaris [3],2%
same,remaining at 0.5 h,[4],30%
same,remaining at 0.5 h,[5],93%
same,clearance,[6],47 mL/min/kg
same,half-life,[7],1.2 h
same,AUC,Rattus norvegicus,0.59 µM·h
same,Vd,[8],3.9 L/kg
same,bioavailability,[9],13%
same,clearance,[10],19 mL/min/kg
same,half-life,[11],13.5 h
same,AUC(0-inf),[12],2 µM·h
same,Vd,[13],10.6 L/kg
same,IC50,Mu-type opioid receptor,> 10000 nM
same,IC50,[14],> 10000 nM
same,IC50,[15],> 10000 nM
same,Activity,Mus musculus,89%
same,concentration at 1 h,[16],0.03 µM
same,Drug uptake,Brain,0.172 nmol/g
same,PPB,Plasma,57%
same,concentration at 20 min,in vivo [17],3.48 µM
same,concentration at 20 min,in vivo [18],8.3 µM
same,concentration at 20 min,in vivo [19],29.8 µM
same,logD,physchem [20],2.3
same,pKa,physchem [21],7.4
same,bioavailability,[22],39%
Cc1cc(F)ccc1[C@H]1CCN(C[C@@H]2Cc3cccnc3[C@@H](O)C2)C[C@@H]1O,Ki,Nociceptin receptor [23],21 nM
same,logD,physchem [20],1.9
Cc1ccccc1C1CCN(C[C@@H]2Cc3cccnc3[C@@H](O)C2)CC1,Ki,Nociceptin receptor [23],11 nM
same,IC50,[24],> 50000 nM
same,logD,physchem [20],2
Cc1ccccc1C1CCN(C[C@@H]2CCc3cccnc3C(C)(O)C2)CC1 (stereo in doubt; form 1),Ki,Nociceptin receptor [23],24 nM
Cc1ccccc1[C@@H]1CCN(C[C@@H]2CCc3cccnc3[C@@H](O)C2)C[C@H]1C,Ki,Nociceptin receptor [23],3.5 nM
same,IC50,Nociceptin receptor [25],5.7 nM
same,logD,physchem [20],3
Cc1ccccc1C1CCN(C[C@@H]2CCc3cccnc3C(=O)C2)CC1,Ki,Nociceptin receptor [23],49 nM
same,logD,physchem [20],1.3
Cc1ccccc1C1CCN(C[C@@H]2CCc3cccnc3C3(C2)OCCO3)CC1,Ki,Nociceptin receptor [23],25 nM
same,logD,physchem [20],3.1
O[C@H]1C[C@H](CN2CC[C@H](c3ccc(F)cc3Cl)[C@@H](O)C2)CCc2cccnc21,Ki,Nociceptin receptor [23],4.4 nM
same,IC50,Nociceptin receptor [25],5 nM
